Structures are written as SMILES.

What is called inhibition is the drop in the measured response relative to a control, in per cent.

The target of assay [1] is Serine/threonine-protein kinase MARK1 (Homo sapiens) (UniProt Q9P0L2). Nature of the assay: Inhibition of human recombinant MARK1 at 15 nM in presence of ATP by radiometric assay relative to control.
Assay [2] deals with T1, Serine/threonine-protein kinase Sgk1 (Homo sapiens) (UniProt O00141).
T1 sequence (whole entry): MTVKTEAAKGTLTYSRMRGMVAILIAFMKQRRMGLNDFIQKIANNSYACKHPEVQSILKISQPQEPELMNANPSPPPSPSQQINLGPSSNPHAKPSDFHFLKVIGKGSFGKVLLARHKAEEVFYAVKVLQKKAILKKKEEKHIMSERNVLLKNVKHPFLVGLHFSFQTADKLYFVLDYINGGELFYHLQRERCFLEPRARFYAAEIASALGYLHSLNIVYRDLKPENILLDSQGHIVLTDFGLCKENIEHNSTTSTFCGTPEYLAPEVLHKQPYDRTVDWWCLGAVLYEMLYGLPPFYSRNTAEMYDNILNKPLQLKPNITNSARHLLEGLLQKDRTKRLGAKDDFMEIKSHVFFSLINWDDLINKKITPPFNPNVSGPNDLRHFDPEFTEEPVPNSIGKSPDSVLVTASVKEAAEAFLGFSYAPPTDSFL
The experiment in a line: Inhibition of human recombinant SGK1 at 15 nM related to control ULK1.

The target in assay [3] is Tyrosine-protein kinase Blk (Homo sapiens) (UniProt P51451). The experiment in a line: Inhibition of human recombinant BLK at 15 nM in presence of ATP by radiometric assay relative to control. A digest of the protocol:
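Part of a radiometric in vitro activity panel of 327 recombinant human kinases. Each kinase was tested in duplicate at one inhibitor concentration. Activity remaining was expressed as a percentage of the vehicle control, and percent inhibition was taken as 100 minus that value.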

The target in assay [4] is T2, Discoidin domain-containing receptor 2 (Homo sapiens) (UniProt Q16832).
T2 sequence (whole entry): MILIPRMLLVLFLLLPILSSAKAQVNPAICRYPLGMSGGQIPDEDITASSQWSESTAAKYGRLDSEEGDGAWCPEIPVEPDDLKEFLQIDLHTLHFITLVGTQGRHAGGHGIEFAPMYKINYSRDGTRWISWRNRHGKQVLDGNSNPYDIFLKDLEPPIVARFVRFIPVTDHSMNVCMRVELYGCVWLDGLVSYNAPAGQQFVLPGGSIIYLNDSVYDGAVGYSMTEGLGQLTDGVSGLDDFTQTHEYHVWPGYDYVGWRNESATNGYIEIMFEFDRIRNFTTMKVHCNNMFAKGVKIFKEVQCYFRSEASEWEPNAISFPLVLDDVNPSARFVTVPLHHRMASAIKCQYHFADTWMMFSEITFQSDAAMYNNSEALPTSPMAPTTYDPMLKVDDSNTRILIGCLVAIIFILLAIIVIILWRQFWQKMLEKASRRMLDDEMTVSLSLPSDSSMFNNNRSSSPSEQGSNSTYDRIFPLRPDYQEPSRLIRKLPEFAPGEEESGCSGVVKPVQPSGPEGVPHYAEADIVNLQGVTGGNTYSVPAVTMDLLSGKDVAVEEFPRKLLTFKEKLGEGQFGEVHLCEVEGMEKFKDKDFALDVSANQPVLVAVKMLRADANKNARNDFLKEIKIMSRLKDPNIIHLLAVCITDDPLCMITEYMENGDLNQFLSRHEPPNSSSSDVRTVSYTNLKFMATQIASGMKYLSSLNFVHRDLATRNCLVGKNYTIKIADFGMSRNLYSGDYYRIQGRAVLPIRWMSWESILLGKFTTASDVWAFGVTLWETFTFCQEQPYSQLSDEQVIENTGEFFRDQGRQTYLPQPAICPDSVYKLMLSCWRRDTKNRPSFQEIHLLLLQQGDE
Nature of the assay: Inhibition of human recombinant DDR2 at 15 nM in presence of ATP by radiometric assay relative to control.

Assay [5] deals with T3, Calcium/calmodulin-dependent protein kinase type IV (Homo sapiens) (UniProt Q16566).
T3 sequence (whole entry): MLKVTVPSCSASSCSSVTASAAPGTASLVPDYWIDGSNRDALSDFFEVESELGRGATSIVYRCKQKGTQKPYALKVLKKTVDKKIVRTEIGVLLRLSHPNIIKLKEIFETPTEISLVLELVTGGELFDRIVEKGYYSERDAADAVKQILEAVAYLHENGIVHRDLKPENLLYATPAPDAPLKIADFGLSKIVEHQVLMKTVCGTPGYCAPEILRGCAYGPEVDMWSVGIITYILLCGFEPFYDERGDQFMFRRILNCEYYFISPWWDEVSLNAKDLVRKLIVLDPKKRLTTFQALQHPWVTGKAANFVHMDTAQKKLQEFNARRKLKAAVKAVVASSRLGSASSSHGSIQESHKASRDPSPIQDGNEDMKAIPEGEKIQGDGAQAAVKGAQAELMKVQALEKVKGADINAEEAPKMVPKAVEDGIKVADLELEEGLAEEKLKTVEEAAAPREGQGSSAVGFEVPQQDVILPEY
The experiment in a line: Inhibition of human recombinant CaMK4 at 40 nM related to control ULK1.

In assay [6] the target is T4, SNF-related serine/threonine-protein kinase (Homo sapiens) (UniProt Q9NRH2).
T4 sequence (whole entry): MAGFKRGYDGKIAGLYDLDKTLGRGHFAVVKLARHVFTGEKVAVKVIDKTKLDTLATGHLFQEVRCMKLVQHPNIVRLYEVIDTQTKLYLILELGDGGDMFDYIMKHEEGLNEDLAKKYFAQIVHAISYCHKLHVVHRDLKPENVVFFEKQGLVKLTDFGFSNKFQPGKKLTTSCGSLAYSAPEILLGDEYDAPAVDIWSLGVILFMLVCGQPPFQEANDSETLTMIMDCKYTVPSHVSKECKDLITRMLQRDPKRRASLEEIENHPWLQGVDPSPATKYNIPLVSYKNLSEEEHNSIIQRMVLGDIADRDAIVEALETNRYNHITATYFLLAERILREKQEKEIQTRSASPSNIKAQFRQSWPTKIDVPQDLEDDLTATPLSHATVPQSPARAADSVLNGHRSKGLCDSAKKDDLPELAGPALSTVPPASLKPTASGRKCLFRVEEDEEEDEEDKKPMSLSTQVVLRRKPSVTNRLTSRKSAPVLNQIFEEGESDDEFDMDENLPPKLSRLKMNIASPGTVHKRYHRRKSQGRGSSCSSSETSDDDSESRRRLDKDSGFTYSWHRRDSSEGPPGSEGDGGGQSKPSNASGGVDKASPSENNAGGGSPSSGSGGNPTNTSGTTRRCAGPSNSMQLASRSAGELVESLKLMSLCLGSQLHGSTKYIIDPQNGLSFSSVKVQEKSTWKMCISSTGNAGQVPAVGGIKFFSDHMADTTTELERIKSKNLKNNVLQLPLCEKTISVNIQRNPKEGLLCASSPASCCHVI
The experiment in a line: Inhibition of human recombinant SNRK at 40 nM related to control ULK1.

Assay [7] has as its target Rhodopsin kinase GRK7 (Homo sapiens) (UniProt Q8WTQ7). The experiment in a line: Inhibition of human recombinant GPRK7 at 500 nM related to control ULK1.

Chain of Tyrosine-protein kinase Blk (Homo sapiens) (P51451 2-505 limits assumed): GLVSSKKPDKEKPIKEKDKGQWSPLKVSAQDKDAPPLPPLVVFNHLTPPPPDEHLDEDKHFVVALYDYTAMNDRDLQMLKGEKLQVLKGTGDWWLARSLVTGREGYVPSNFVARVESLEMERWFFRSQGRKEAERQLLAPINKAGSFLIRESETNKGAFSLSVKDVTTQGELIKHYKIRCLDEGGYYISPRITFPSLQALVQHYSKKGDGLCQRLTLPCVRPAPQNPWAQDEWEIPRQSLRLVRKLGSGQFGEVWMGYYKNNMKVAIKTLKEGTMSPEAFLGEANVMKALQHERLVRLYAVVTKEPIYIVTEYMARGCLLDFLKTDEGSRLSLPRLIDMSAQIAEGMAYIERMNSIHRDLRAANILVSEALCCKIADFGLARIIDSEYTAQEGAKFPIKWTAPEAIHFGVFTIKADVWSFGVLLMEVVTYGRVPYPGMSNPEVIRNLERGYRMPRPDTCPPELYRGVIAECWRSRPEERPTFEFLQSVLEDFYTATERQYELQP
Chain of Serine/threonine-protein kinase MARK1 (Homo sapiens) (Q9P0L2 whole entry, looked up): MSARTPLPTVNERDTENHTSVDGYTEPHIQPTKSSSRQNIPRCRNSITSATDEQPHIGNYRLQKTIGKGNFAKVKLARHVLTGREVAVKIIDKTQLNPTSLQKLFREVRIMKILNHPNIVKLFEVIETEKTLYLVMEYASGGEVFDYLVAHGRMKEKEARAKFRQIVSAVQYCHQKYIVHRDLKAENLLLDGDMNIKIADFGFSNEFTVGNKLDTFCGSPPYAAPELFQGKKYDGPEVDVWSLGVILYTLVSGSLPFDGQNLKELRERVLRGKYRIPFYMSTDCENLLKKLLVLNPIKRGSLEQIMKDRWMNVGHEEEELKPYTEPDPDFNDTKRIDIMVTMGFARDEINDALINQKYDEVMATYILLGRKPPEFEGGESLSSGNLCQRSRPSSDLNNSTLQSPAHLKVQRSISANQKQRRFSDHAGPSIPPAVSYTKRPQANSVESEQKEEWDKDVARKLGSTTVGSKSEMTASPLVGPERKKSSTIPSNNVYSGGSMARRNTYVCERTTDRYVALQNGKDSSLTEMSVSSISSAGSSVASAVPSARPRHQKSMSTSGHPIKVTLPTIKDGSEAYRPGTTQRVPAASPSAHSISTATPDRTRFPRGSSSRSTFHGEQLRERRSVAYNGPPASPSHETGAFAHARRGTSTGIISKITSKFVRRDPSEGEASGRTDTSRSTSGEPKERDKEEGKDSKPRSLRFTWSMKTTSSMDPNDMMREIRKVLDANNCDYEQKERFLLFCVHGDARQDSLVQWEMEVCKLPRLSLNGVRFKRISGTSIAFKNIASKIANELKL
Chain of Rhodopsin kinase GRK7 (Homo sapiens) (Q8WTQ7 whole entry, looked up): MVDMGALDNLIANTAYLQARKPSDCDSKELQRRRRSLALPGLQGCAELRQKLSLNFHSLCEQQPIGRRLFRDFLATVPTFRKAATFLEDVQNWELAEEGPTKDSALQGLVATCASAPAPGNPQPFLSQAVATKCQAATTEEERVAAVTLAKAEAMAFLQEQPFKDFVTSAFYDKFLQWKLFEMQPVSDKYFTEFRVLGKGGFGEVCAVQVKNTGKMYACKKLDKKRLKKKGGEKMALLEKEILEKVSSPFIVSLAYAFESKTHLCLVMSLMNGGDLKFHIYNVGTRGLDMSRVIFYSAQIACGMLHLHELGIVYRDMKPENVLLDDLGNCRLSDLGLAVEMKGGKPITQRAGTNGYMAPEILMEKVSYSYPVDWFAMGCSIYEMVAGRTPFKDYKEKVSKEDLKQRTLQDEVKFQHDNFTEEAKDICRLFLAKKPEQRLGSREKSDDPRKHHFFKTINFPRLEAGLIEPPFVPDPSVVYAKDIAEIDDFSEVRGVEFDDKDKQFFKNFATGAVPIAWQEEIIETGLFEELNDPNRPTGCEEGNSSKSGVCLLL

`CC(C)[C@H](NC(=O)c1cc(-c2cnn3cc(-c4ccc(OCCN5CCCCC5)cc4)cnc23)cs1)C(F)(F)F`: the inhibition in assay [1] came to 54%; in assay [3] it was 10%; in assay [4], 0%. The fold change (FC) in assay [2] was determined as 0.05.

Take `O=C(N[C@@H](C1CC1)C(F)(F)F)c1cc(-c2cnn3cc(-c4ccc(F)cc4)cnc23)cs1`: the fold change (FC) in assay [5] and in assay [6] was 0 throughout.

As for `CNC(=O)c1ccccc1Oc1nc(Nc2cc(OC)c(OC)c(OC)c2)ncc1Br`, in assay [7], the fold change (FC) came to 0.14.

These data come from ChEMBL document CHEMBL5653631, “A Potent and Selective ULK1 Inhibitor Suppresses Autophagy and Sensitizes Cancer Cells to Nutrient Stress” (iScience, 2018).
